Calls of active or inactive are those of the source. The calls are words filed in the database; no cut-off is given here.
How the values were obtained:
[1] = biological target: T1, Anoctamin-1 (Homo sapiens) (UniProt Q5XXA6); experiment: Inhibition of human ANO1 channel expressed in HEK293 cells at 10 uM incubated for 10 mins by FLIPR assay relative to control; assay type: cell-based
T1 sequence (whole entry): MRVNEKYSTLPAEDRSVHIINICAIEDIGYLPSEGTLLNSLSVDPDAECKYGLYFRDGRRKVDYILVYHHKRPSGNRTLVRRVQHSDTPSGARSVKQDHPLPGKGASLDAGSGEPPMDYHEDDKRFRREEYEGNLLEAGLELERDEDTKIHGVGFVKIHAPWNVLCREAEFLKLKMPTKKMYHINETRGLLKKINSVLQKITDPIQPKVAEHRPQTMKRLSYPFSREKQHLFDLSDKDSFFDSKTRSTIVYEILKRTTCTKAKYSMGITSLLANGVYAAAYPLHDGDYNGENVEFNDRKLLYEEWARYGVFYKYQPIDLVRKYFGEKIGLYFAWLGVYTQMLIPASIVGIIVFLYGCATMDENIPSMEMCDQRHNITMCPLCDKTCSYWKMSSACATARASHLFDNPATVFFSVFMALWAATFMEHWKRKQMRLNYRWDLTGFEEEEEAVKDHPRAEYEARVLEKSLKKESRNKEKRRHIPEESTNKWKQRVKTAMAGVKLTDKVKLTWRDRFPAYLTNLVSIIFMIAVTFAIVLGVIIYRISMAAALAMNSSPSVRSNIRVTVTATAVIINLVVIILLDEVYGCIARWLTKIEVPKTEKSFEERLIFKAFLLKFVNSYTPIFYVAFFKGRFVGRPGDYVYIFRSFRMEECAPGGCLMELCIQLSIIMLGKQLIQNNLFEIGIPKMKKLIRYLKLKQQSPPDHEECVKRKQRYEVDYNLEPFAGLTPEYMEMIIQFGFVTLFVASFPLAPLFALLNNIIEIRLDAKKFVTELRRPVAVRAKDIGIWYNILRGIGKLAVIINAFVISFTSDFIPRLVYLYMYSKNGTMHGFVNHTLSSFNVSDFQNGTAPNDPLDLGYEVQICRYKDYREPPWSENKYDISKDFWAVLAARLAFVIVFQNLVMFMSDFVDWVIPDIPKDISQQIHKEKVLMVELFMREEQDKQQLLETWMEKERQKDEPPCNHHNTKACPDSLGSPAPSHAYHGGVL
Procedure, shortened: (§1)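 HEK293 cells expressing human ANO1, 50,000 cells/well, plated overnight. Loaded with FLIPR Red membrane-potential dye in HEPES-buffered saline (pH 7.4) for 40-60 min at room temperature. Compound added for 10 min at room temperature, final DMSO 0.5%.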

Anoctamin-1 [2] = biological target: T2, Anoctamin-1 (Homo sapiens, UniProt Q5XXA6); experiment: Inhibition of human ANO1 channel expressed in HEK293 cells incubated for 10 mins by FLIPR assay; assay type: cell-based; procedure, shortened: as §1
T2 sequence (Q5XXA6 whole entry): T1 sequence (whole entry)

Anoctamin-1 [3] = biological target: T3, Anoctamin-1 (Mus musculus, UniProt Q8BHY3); experiment: Inhibition of GFP-fused mouse ANO1 channel expressed in HEK293A cells assessed as inhibition of ATP-induced channel current amplitude at membrane potential of +80 mV by patch clamp electrophysiology assay; assay type: cell-based, HEK293-A
T3 sequence (Q8BHY3 whole entry): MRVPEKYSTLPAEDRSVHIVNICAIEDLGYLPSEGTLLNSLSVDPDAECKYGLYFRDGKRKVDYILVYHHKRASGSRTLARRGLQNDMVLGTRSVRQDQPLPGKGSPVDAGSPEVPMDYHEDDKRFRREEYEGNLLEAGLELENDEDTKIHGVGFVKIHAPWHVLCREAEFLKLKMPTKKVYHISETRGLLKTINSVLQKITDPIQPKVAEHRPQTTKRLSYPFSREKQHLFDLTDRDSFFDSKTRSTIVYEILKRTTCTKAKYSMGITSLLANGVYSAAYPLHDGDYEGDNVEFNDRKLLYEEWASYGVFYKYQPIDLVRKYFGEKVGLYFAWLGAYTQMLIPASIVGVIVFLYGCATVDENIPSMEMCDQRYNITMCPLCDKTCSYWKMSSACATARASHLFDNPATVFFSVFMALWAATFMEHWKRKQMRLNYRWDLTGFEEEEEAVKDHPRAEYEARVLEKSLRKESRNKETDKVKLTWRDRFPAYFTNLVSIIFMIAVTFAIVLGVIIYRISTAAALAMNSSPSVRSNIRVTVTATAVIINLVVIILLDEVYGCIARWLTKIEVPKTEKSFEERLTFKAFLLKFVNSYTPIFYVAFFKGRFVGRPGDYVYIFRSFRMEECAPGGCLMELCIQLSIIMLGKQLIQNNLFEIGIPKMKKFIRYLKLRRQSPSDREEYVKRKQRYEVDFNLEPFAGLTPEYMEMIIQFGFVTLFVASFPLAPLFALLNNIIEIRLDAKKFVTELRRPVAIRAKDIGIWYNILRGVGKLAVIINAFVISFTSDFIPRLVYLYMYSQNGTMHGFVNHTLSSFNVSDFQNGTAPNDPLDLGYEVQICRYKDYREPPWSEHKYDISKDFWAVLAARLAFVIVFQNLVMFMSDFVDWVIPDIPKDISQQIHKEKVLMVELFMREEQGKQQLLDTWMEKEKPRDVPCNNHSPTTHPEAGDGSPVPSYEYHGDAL
Procedure, shortened: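 Whole-cell recording at room temperature in HEK293A cells transfected with GFP-mANO1, GFP-mANO2 or GFP-mTTYH1. 1 s ramps from +80 to -80 mV, holding potential -10 mV. For ANO1/ANO2: pipette CsCl 146 mM with Ca-EGTA-NMDG, pH 7.3; bath NaCl-based, pH 7.3. For TTYH1: Tris-aspartate pipette (pH 7.2) and Tris-HCl bath (pH 7.4), with […] and BaCl2 added to block K+ channels, and hypotonic (220 mOsm/kg) bath. Washout recordings assessed reversibility.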

[4] = Antiproliferative activity against mouse primary astrocytes assessed as reduction in cell viability at 100 uM measured after 72 hrs by Celltiter-Glo luminescent assay; assay type: cell-based, Astrocyte
Procedure, shortened: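 Primary astrocytes isolated from adult mouse brain by a previously reported method. 5.0×10^3 cells/well, compound as 1:4 serial DMSO dilutions, CellTiter-Glo viability at 72 h.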

U-87 MG = experiment: Antiproliferative activity against human U87MG cells overexpressing ANO1 assessed as reduction in cell viability at 100 uM measured after 72 hrs by Celltiter-glo assay; assay type: functional, U-87MG ATCC
Procedure, shortened: (§2)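 5.0×10^3 cells/well seeded, overnight, then compounds added as 1:4 serial dilutions in DMSO; viability read after 72 h with CellTiter-Glo luminescence. GI50 from fitted dose-response curves; triplicate wells, SD from three independent experiments. DMEM for U251 and U138, MEM for U87MG, both with 10% FBS and pen/strep, 37 °C, 5% CO2.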

U138-MG = experiment: Antiproliferative activity against human U138 cells overexpressing ANO1 assessed as reduction in cell viability at 100 uM measured after 72 hrs by Celltiter-glo assay; assay type: functional; procedure, shortened: as §2
U-251 [5] = experiment: Inhibition of anchorage-independent colony formation in human U251 cells at 10 uM incubated for 14 days by crystal violet staining based soft agar colony formation assay; assay type: functional, cell-based; conditions: time 14.0 day
Procedure, shortened: (§3)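 Soft agar assay: 2.0×10^3 U251 cells in complete medium with 0.3% agar over a 0.6% bottom agar layer. Treated with compounds at 1-100 μM for 14 days, 37 °C, 5% CO2. Colonies stained with crystal violet for 24 h, whole wells photographed and colonies counted against DMSO control; n = 3.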

U-251 [6] = experiment: Inhibition of anchorage-independent colony formation in human U251 cells at 100 uM incubated for 14 days by crystal violet staining based soft agar colony formation assay; assay type: functional; conditions: time 14.0 day; procedure, shortened: as §3
U-251 [7] = experiment: Inhibition of cell migration in human U251 cells at 10 uM incubated for 18 hrs by wound healing assay; assay type: functional
Procedure, shortened: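 U251 monolayer, 2.0×10^5 cells/well, plated overnight, then scratched and washed with PBS. Wound area imaged before and after incubation; migration ratio taken from migrated area. One-way ANOVA.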

U-251 [8] = experiment: Inhibition of cell invasion in human U251 cells at 10 uM incubated for 48 hrs by Boyden chamber method; assay type: functional
Procedure, shortened: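 Boyden chamber invasion: U251 cells serum-starved 24 h, then 2.5×10^5 cells seeded in 8-μm ECMatrix-coated transwells. Treated with compound at 1 or 10 μM for 48 h at 37 °C. Invasion ratio from relative fluorescence.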

U-251 [9] = experiment: Antiproliferative activity against human U251 cells overexpressing ANO1 assessed as reduction in cell viability measured after 72 hrs by Celltiter-glo assay; assay type: functional; procedure, shortened: as §2
U-251 [10] = experiment: Inhibition of colony formation in human U251 cells at 10 uM incubated for 14 days by crystal violet dye based assay; assay type: functional; conditions: time 14.0 day
Procedure, shortened: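 Colonies stained 24 h with crystal violet in methanol/formaldehyde/PBS, washed, extracted with 10% acetic acid and read at A570 nm. Compared against DMSO control.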

Anoctamin-1 [11] = biological target: T2, Anoctamin-1; experiment: Inhibition of human ANO1 expressed in FRT cells assessed as inhibition of ATP-induced channel current treated 20 mins prior to ATP challenge and measured by pacth-clamp technique; assay type: cell-based

inhibition [1]: 63.9%
IC50 (Anoctamin-1 [2]): 2600 nM
IC50 (Anoctamin-1 [3]): 2740 nM
GI50 (U-251 [9]): 79300 nM
IC50 (Anoctamin-1 [11]): 1100 nM
Compound: CCc1c(C)nc(SCC(=O)Nc2ncc(-c3ccc(OC)cc3)s2)nc1O
inhibition at 72 h, 100 µM [4]: < 50%
inhibition at 100 µM (U-87 MG): < 50%
inhibition at 100 µM (U138-MG): < 50%
inhibition (U-251 [5]): inactive
inhibition (U-251 [6]): inactive
inhibition at 10 µM (U-251 [7]): 26.5%
inhibition at 10 µM (U-251 [8]): 19.2%
inhibition (U-251 [10]): inactive

Source: ChEMBL document CHEMBL4706565, “Anti-glioma effects of 2-aminothiophene-3-carboxamide derivatives, ANO1 channel blockers” (Eur J Med Chem, 2020)
